Experimental data pooled from the literature.
Protocols differ between the studies behind these lines.
Target: Serine/threonine-protein kinase PLK3 (PLK3, Homo sapiens, UniProt Q9H4B4)

`COc1cc(Nc2ncc(F)c(Nc3ccc4c(n3)NC(=O)C(C)(C)O4)n2)cc(OC)c1OC` gave an inhibition of 100% (binding; 10 µM).
`COc1ncccc1-c1cnn2ccc(N3CCN(C(=O)OC(C)C)CC3)nc12` gave a remaining binding of 100% (binding; competition with immobilised ligand; 1 µM).
With `Cc1nn(C)cc1-c1nc2c(N3CCN(Cc4ccc(Cl)cc4)CC3)c(Cl)cnc2[nH]1` the remaining binding was 88% (binding; competition with immobilised ligand; 1 µM).
`O=c1[nH]c2ccccc2n1C1CCN(Cc2ccc(-c3[nH]c4cc5ncnc5cc4nc3-c3ccccc3)cc2)CC1` has a remaining signal of 99.1% (cell-free assay; 0.5 µM).
For `Cn1cncc1[C@@](O)(COc1ccc(C#N)cc1-c1ccc(OC(F)(F)F)cc1)c1ccc(C#N)cc1`, the remaining binding was 88% (cell-free assay; competition with immobilised ligand; 1 µM).
The inhibition of `Cn1cc(-c2cccc(N3CCc4c(sc5c4CC(C)(C)C5)C3=O)c2CO)cc(Nc2ccncn2)c1=O` is reported as -15% (enzyme activity; inhibitor; 1 µM).
For `Nc1ncc(-c2nc(N3CCOCC3)nc(N3CCOCC3)n2)c(C(F)F)n1`, the remaining binding was 83% (binding; competition with immobilised ligand; 10 µM).
`N#CC1(c2ccccn2)CCN(Cc2cc(C(=O)O)c(=O)n3ccccc23)CC1` gave a remaining binding of 85% (cell-free assay; competition with immobilised ligand; 1 µM).
The inhibition of `Cn1cc(-c2cc(F)cc(N3CCn4c(cc5c4CCCC5)C3=O)c2CO)cc(Nc2ccc(N3CCN(C4COC4)CC3)cn2)c1=O` is reported as 10% (enzyme activity; inhibitor; 0.1 µM).
The remaining activity of `CC(C)(C)c1cc(C=C(C#N)C#N)cc(Br)c1O` is reported as 94.6% (enzyme activity; inhibitor; 0.5 µM).
